Entries after “also recorded” stand apart in the source; their conditions may differ.
Legend:
adults with NASH [1] = assay: Adverse events, phase 2 trial; format: in vivo, human
adults with NASH [2] = assay: Serum ALT, phase 2 placebo-controlled trial of GS-9450 for 4 weeks; format: in vivo, human; settings: for ALT, %Change at Week 4 / ALT, Change at Week 2 / ALT, Change at Week 4: mean (SD); for Observed change from baseline to week 4 in ALT, Difference T − R / Percent change from baseline to week 4 in ALT, Difference T − R / Observed change from baseline to week 4 in ALT, Least Squares Means GS-9450 (T) / Percent change from baseline to week 4 in ALT, Least Squares Means GS-9450 (T): ANCOVA model
adults with NASH [3] = assay: Exploratory pharmacokinetic/pharmacodynamic modeling; format: in vivo, human; settings: mean exposure with 40 mg; inhibitory Emax model
hepatitis C subjects = settings: human, in vivo; cited from earlier work
[4] = Steady-state plasma pharmacokinetics of GS-9450; format: in vivo, human
Summary of the method: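 Plasma was assayed with a validated bioanalytical method. Steady-state Cmax, Tmax, T1/2 and AUCtau came from weeks 2–4 profiles by noncompartmental analysis. Trough samples were taken at weeks 1–4 and follow-up week 1. Dose proportionality of AUCtau and Cmax was tested by a power model across all fasted doses.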

adults with NASH [5] = assay: Treatment-emergent grade 3 or 4 laboratory abnormalities, phase 2 trial
[6] = 10 mg (n = 24), during treatment
[7] = 40 mg (n = 25), during treatment

With `CC(C)[C@@]1(C(=O)N[C@H]2CC(=O)O[C@]2(O)CF)CC(c2nccc3ccccc23)=NO1` [GS-9450] the Dizziness (adults with NASH [1]; [6]) was 0 n (%), the Dry mouth (adults with NASH [1]; [6]) was 2 (8) n (%) and the Dyspepsia (adults with NASH [1]; [6]) was 1 (4) n (%). The Fatigue (adults with NASH [1]; [6]) was 2 (8) n (%), the Gastroesophageal reflux disease (adults with NASH [1]; [6]) was 0 n (%) and the Headache (adults with NASH [1]; [6]) was 4 (17) n (%). The Nasopharyngitis (adults with NASH [1]; [6]) was 0 n (%), the Nausea (adults with NASH [1]; [6]) was 3 (13) n (%) and the “No. of subjects with at least one AE” value (adults with NASH [1]; [6]) was 18 (75) n (%). For the same compound, the Pain in extremity (adults with NASH [1]; [6]) was 1 (4) n (%), the Somnolence (adults with NASH [1]; [6]) was 0 n (%) and the “Total no. of events (AEs)” value (adults with NASH [1]; [6]) was 67. The “frequency of treatment-emergent AEs during the 4-week on-treatment period” value (adults with NASH [1]; 40 mg) was 80%, the Abdominal pain (adults with NASH [1]; [7]) was 1 (4) n (%) and the Abdominal pain upper (adults with NASH [1]; [7]) was 1 (4) n (%). The Arthralgia (adults with NASH [1]; [7]) was 3 (12) n (%), the Asthenia (adults with NASH [1]; [7]) was 0 n (%) and the Back pain (adults with NASH [1]; [7]) was 1 (4) n (%). For the same compound, the Constipation (adults with NASH [1]; [7]) was 2 (8) n (%), the Diarrhea (adults with NASH [1]; [7]) was 5 (20) n (%) and the Dizziness (adults with NASH [1]; [7]) was 2 (8) n (%). For the same compound, the Dry mouth (adults with NASH [1]; [7]) was 1 (4) n (%), the Dyspepsia (adults with NASH [1]; [7]) was 1 (4) n (%) and the Fatigue (adults with NASH [1]; [7]) was 2 (8) n (%). For the same compound, the Gastroesophageal reflux disease (adults with NASH [1]; [7]) was 3 (12) n (%), the Headache (adults with NASH [1]; [7]) was 4 (16) n (%) and the Nasopharyngitis (adults with NASH [1]; [7]) was 2 (8) n (%). For the same compound, the Nausea (adults with NASH [1]; [7]) was 3 (12) n (%), the “No. of subjects with at least one AE” value (adults with NASH [1]; [7]) was 20 (80) n (%) and the Pain in extremity (adults with NASH [1]; [7]) was 2 (8) n (%). The Somnolence (adults with NASH [1]; [7]) was 0 n (%), the “Total no. of events (AEs)” value (adults with NASH [1]; [7]) was 60 and the “subjects who left the study because of a treatment-related AE” value (adults with NASH [1]; 40 mg, moderate facial flushing from day 1) was “One subject”. The “overall safety and tolerability” value (adults with NASH [1]; 4 weeks, 1-40 mg) was “safe and well tolerated”, the “serious adverse events during the on-treatment period” value (adults with NASH [1]; all GS-9450 doses, 4 weeks) was “No serious adverse events; also recorded: no serious AEs (SAEs)” and the “deaths during the study” value (adults with NASH [1]; all groups) was “no deaths”. For the same compound, the “ALT, %Change at Week 4” value (adults with NASH [2]; 1 mg once daily) was −8 (41) %, the “ALT, Change at Week 2” value (adults with NASH [2]; 1 mg once daily) was −17 (31) U/L and the “ALT, Change at Week 4” value (adults with NASH [2]; 1 mg once daily) was −14 (40) U/L. The “Observed change from baseline to week 4 in ALT, Difference T − R” value (“Observed change … Difference T − R” for short) (adults with NASH [2]; 1 mg vs. pooled placebo) was −11 U/L, the “Percent change from baseline to week 4 in ALT, Difference T − R” value (“Percent change … Difference T − R” below) (adults with NASH [2]; 1 mg vs. pooled placebo) was −6% and the “Observed change from baseline to week 4 in ALT, Least Squares Means GS-9450 (T)” value (from here on “Observed change from baseline … (T)”) (adults with NASH [2]; 1 mg) was −15 U/L. For the same compound, the “Percent change from baseline to week 4 in ALT, Least Squares Means GS-9450 (T)” value (shortened to “Percent change from baseline … (T)”) (adults with NASH [2]; 1 mg) was −8%, the “ALT, %Change at Week 4” value (adults with NASH [2]; 5 mg once daily) was −28 (21) % and the “ALT, Change at Week 2” value (adults with NASH [2]; 5 mg once daily) was −35 (18) U/L. The “ALT, Change at Week 4” value (adults with NASH [2]; 5 mg once daily) was −30 (26) U/L, the “Observed change … Difference T − R” value (adults with NASH [2]; 5 mg vs. pooled placebo) was −25 U/L and the “Percent change … Difference T − R” value (adults with NASH [2]; 5 mg vs. pooled placebo) was −26%. The “Observed change from baseline … (T)” value (adults with NASH [2]; 5 mg) was −29 U/L, the “Percent change from baseline … (T)” value (adults with NASH [2]; 5 mg) was −28% and the “ALT, %Change at Week 4” value (adults with NASH [2]; 10 mg once daily) was −30 (20) %. For the same compound, the “ALT, Change at Week 2” value (adults with NASH [2]; 10 mg once daily) was −37 (23) U/L, the “ALT, Change at Week 4” value (adults with NASH [2]; 10 mg once daily) was −30 (26) U/L and the “Observed change … Difference T − R” value (adults with NASH [2]; 10 mg vs. pooled placebo) was −28 U/L. The “Percent change … Difference T − R” value (adults with NASH [2]; 10 mg vs. pooled placebo) was −28%, the “Observed change from baseline … (T)” value (adults with NASH [2]; 10 mg) was −32 U/L and the “Percent change from baseline … (T)” value (adults with NASH [2]; 10 mg) was −31%. For the same compound, the “mean (SD) ALT decrease from baseline to week 4” value (adults with NASH [2]; 40 mg) was 47 (43) U/L, the “ALT, %Change at Week 4” value (adults with NASH [2]; 40 mg once daily) was −43 (19) % and the “ALT, Change at Week 2” value (adults with NASH [2]; 40 mg once daily) was −46 (46) U/L. The “ALT, Change at Week 4” value (adults with NASH [2]; 40 mg once daily) was −47 (43) U/L, the “Observed change … Difference T − R” value (adults with NASH [2]; 40 mg vs. pooled placebo) was −39 U/L and the “Percent change … Difference T − R” value (adults with NASH [2]; 40 mg vs. pooled placebo) was −40%. The “mean ALT change from baseline at follow-up week 2” value (adults with NASH [2]; 40 mg, off treatment) was 16 IU/L, the “mean ALT change from baseline at follow-up week 3” value (adults with NASH [2]; 40 mg, off treatment) was 13 IU/L and the “mean ALT change from baseline at follow-up week 4” value (adults with NASH [2]; 40 mg, off treatment) was 12 IU/L. The “proportion of subjects with normal ALT at week 4” value (adults with NASH [2]; 40 mg, 0% at baseline, normal 43 U/L males, 34 U/L females) was 35%, the “mean absolute ALT value at week 4” value (adults with NASH [2]; 40 mg, 106 U/L at baseline) was 62 U/L and the “Observed change from baseline … (T)” value (adults with NASH [2]; 40 mg) was −43 U/L. For the same compound, the “Percent change from baseline … (T)” value (adults with NASH [2]; 40 mg) was −42%, the “nonresponders at week 4 (decrease in ALT of <10% relative to baseline)” value (adults with NASH [2]; 40 mg, two subjects) was 8% and the “time after stopping study medication until ALT reduction was offset” value (adults with NASH [2]; off-treatment follow-up) was no more than 1 week. For the same compound, the “ALT mean (SD) changes from baseline at week 4” value (adults with NASH [2]; range across the GS-9450 groups (1-40 mg)) was −14 (40) to −47 (43) U/L, the “response as percent of the maximal effect achievable with GS-9450 (week 4 difference in ALT or CK-18 fragments)” value (adults with NASH [3]) was “at least 82%” and the drug-induced liver injury (hepatitis C subjects) was “episodes of drug-induced liver injury attributable to GS-9450 occurred”. For the same compound, the “time by which steady state had been reached” value ([4]; daily dosing, all dose groups) was 2–4 weeks, the “median Tmax” value ([4]; fasting conditions, steady state, plasma) was 2 to 3 h and the Cmax dose proportionality ([4]; from 1 to 40 mg) was “dose-proportional”. For the same compound, the “treatment-emergent grade 3 elevated ALT, subjects” value (adults with NASH [5]; 1 mg, on-treatment) was “one subject”, the “treatment-emergent grade 3 elevated AST, subjects” value (adults with NASH [5]; 5 mg) was “one subject” and the “treatment-emergent grade 3 or 4 elevated serum lipase, subjects” value (adults with NASH [5]; 5 mg) was “one subject”. The “treatment-emergent grade 3 or 4 ALT elevations during dosing” value (adults with NASH [5]; 5, 10, or 40 mg daily, 75 patients) was “No treatment-emergent grade 3 or 4 ALT elevations”.

Reference: paper PMC3779694 (Hepatology (Baltimore, Md.), 2011)
